H69AR growth 86K – proliferation blockers of H69AR lung cancer cells, primary screen, cell-based, human, 86K library; H69AR lung tumor viability, ATP luminescence, 72 h; stronger effect = lower value; viability, % at 10 µM; 6% of 85,000 active;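 active = viability at or below 40%; inactive = viability above 40%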;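 note: multidrug resistant small cell line overexpressing MRP-1 efflux transporter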
HCT116 PTEN-null – growth suppression of PTEN-null HCT116, primary screen, cell-based, CellTiter-Glo; HCT116 PTEN-null viability, 60 h; stronger effect = lower value; viability, % at 10 µM; 1.2% of 140,000 active;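 active = viability at or below a set limit, 4 SD under the median of all tested compounds, cut at about 3.7% in these data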;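 note: PTEN knockout HCT116 line with beta catenin targeted HCT116 as companion control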
HUVEC prolif 384 – inhibitors of HUVEC proliferation, primary screen, cell-based, 384-well; CellTiter-Glo luminescence, 72 h; stronger effect = lower value; 1.1% of 86,000 active; viability, % at 10 µM (by protocol); AID 648, 2007;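 active = viability at or below 30%; inactive = viability above 30%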
Fibroblast inh – antiproliferative effect on LL 47 fibroblasts – human, LL 47 cells, CellTiter-Glo luminescence, primary screen; LL 47 human lung fibroblast viability, ATP luminescence; stronger effect = lower value; viability, % at 10 µM; 1.1% of 85,000 active;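 active = viability at or below 50% in the single dose screen; inactive = viability above 50%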;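 note: compound exposure lasted 72 h before the ATP readout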
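Test system: LL 47 human lung fibroblasts / Incubation: 72 h compound exposure at 37 °C after overnight plating / Technique: luminescent ATP detection, CellTiter-Glo / Compound dosing: 0.1% DMSO in all compound wells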
HCT116 bCat-KO – primary screen for growth suppressors in beta-catenin knockout HCT116 cells (colon tumor, human). HCT116 beta-catenin knockout viability, CellTiter-Glo, 60 h; stronger effect = lower value. viability, % at 10 µM. 1.5% of 140,000 active. AID 818, 2007;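 active = viability at or under a set limit, the compound median less 4 SD, cut at about 6% in these data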
A number is an active result; i = inactive; nt = not tested or not shown. This excerpt belongs to a sample that is enriched for hits.

SMILES	H69AR growth 86K	HCT116 PTEN-null	HUVEC prolif 384	Fibroblast inh	HCT116 bCat-KO
O=CN1CCN(C(C(=O)NC2CCCC2)c2ccc(Cl)cc2)CC1 (configuration not stated)	i	i	i	i	i
O=C(NC1CCCCC1)c1sc(=S)n2c1[nH]c(=O)c1ccccc12	i	i	i	i	i
CCC(c1nnnn1CCc1ccccc1)N(Cc1ccco1)Cc1cc2cc(C)cc(C)c2[nH]c1=O (configuration not stated)	26	i	i	i	i
Cc1cc(C)c2[nH]c(O)c(N=NC(=S)NCC3CCCO3)c2c1 (configuration not stated)	nt	i	nt	nt	i
COc1ccc(-c2oc(NC(=O)CSc3ncn[nH]3)c(C#N)c2-c2ccc(OC)cc2)cc1	29	i	i	i	i
CCCC1C2CN(C(C)C)CC=C2C(C#N)=C(N)C1(C#N)C#N (configuration not stated)	21	i	i	i	i
CCOC(=O)C1=C(N)n2c(s/c(=C\c3ccco3)c2=O)=C(C(=O)OCC)C1c1ccco1 (configuration not stated)	27	i	29	29	i
CCOC(=O)N1CCC(N2CCN(S(=O)(=O)c3ccc(Cl)cc3)CC2)CC1	27	i	i	i	i
CCc1nc2sc3c(c2c(=O)n1NC(=O)CCl)CCCC3	12	i	i	i	i
COc1ccc(/C=C2\CCCC3C2=NN(C(=O)c2scnc2C)C3c2ccc(OC)c(OC)c2)cc1OC (configuration not stated)	nt	i	nt	nt	i
O=C(Nc1nnc(-c2ccccc2Cl)o1)c1ccco1	i	i	i	i	i
N#Cc1ccc(-c2cccnc2)nc1SCC(=O)Nc1sc2c(c1C#N)CCC2	i	i	i	31	i
CCOc1cccc(-c2nc(C(N)=O)c3[nH]c(=O)n(-c4cccc(Cl)c4)c3n2)c1O	nt	i	nt	nt	i
CC(C)c1ccc(C2C3CSCC=C3C(C#N)=C(N)C2(C#N)C#N)cc1 (configuration not stated)	1.4	i	6.8	i	i
COc1cc(-c2nnc(SCC3(c4ccc(Br)cc4)OCCO3)o2)cc(OC)c1OC	nt	i	nt	nt	i
COc1ccc(-c2c3c(=O)n(C)c(=O)n(C)c3cn2C2CCCCC2)cc1	20	i	i	i	i
COC(=O)C1=C(C)NC(C)=C(C(=O)OC)C1c1ccccc1[N+](=O)[O-]	8.5	1.9	i	i	1.6
Cc1cc(C)c2cc(C(c3nnnn3C3CCCC3)N3CCOCC3)c(=O)[nH]c2c1 (configuration not stated)	36	i	i	i	i
COc1ccc(/C=C2\CCCC3C2=NN(C(=O)c2ccco2)C3c2ccc(OC)c(OC)c2)cc1OC (configuration not stated)	nt	2.5	nt	nt	5.6
CN(C)c1ccc(/C=C(\C#N)C(=O)Nc2nc3c(s2)CCN(Cc2ccccc2)C3)cc1	2.4	i	24	i	i
COCCCNC(=O)c1ccc(Cn2c(=O)[nH]c3ccccc3c2=O)cc1	23	i	i	i	i
O=C(Nc1cc2nn(-c3ccccc3)nc2cc1Cl)c1ccco1	i	3.4	i	i	1.7
CO/N=C(/CNC(=O)c1ccc(F)cc1)c1ccc(Cl)cc1	nt	i	nt	nt	i
Cc1cccc(Nc2cc(C)c3c(O)cccc3n2)c1C	nt	i	nt	nt	i
CCOC(=O)c1[nH]c(C)c(C(=O)OCC(=O)N2CC(=O)Nc3ccccc32)c1C	nt	i	nt	nt	i
SMILES	H69AR growth 86K	HCT116 PTEN-null	HUVEC prolif 384	Fibroblast inh	HCT116 bCat-KO
Oc1ccc(/C=N/Nc2cccc3cccnc23)c(O)c1	nt	i	nt	nt	i
COC(=O)C1=C(C)OC(N)=C(C#N)C1c1c(C)nn(-c2ccccc2)c1Cl (configuration not stated)	38.6	i	i	i	i
CCOC(=O)c1cc(-c2ccccc2)n(CCC(=O)N2CCN(c3ccccn3)CC2)c1C	nt	i	nt	nt	i
O=C(OCC(=O)c1c[nH]c2ccccc12)c1ccco1	i	i	i	i	i
CC1=C(SCCC#N)S/C(=C2\SC(C)=C(SCCC#N)S2)S1	26.1	i	18.6	i	i
Cc1sc(NC(=O)c2ccco2)c(C(c2cccnc2)N2CCN(C)CC2)c1C (configuration not stated)	i	i	i	i	i
CCOC(=O)c1nnn(-c2nonc2N)c1CN1CCc2ccccc2C1	i	i	i	i	i
O=C(NCc1cccnc1)/C(=C/c1ccc(-c2ccc(Cl)cc2)o1)S(=O)(=O)c1ccccc1	nt	1.3	nt	nt	1.7
Cn1cc([N+](=O)[O-])c(C(=O)Nc2nc(-c3ccc(Cl)cc3)cs2)n1	nt	1.4	nt	nt	2.1
Cc1cc(C)c(NC(=S)NC(NC(=O)c2ccccc2)C(Cl)(Cl)Cl)c(C)c1 (configuration not stated)	nt	i	nt	nt	i
O=C(N/N=C1/CCCc2ccccc21)C(c1ccccc1)c1ccccc1	nt	i	nt	nt	i
COc1ccc(C2=NOC(C(=O)NCc3cccs3)C2)cc1 (configuration not stated)	i	i	i	i	i
Cc1cc(C)cc(OC(=O)CS(=O)c2ccc(C(F)(F)F)cc2[N+](=O)[O-])c1 (configuration not stated)	15	i	64	i	i
N=C1N(/N=C/c2ccccc2)C(=Nc2ccccc2)C(=S)N1c1ccccc1	1.6	i	i	i	i
Nn1c(SCC(=O)NC(=O)NCc2ccco2)nnc1-c1ccc(OC(F)F)cc1	nt	i	nt	nt	i
N#Cc1c(NC(=O)c2cccnc2)sc2c1CCC2	21	i	i	i	i
Fc1ccc(Cn2c(-c3cscn3)nc3ccccc32)c(Cl)c1	i	i	i	i	i
CN1CC=C2C(C#N)=C(N)C(C#N)(C#N)[C@H](c3cccs3)[C@H]2C1	35	i	i	i	i
COc1ccc(NC(=O)Cn2nnc(-c3ccccc3NC(=O)c3cccs3)n2)cc1	7.5	i	i	nt	i
COc1ccccc1N=CC1=C(O)CC(c2ccccc2)CC1=O (configuration not stated)	nt	i	nt	nt	i
Cc1ccc(-c2cc3cccc[n+]3cc2-c2ccc(C)cc2)cc1	nt	i	nt	nt	3.2
O=C(c1ccc(Br)o1)N1CCN(c2ccc3nnc(-c4ccccc4)n3n2)CC1	i	i	i	i	i
N=c1ncn(Cc2ccccc2)c2nc(SCCOc3ccccc3)[nH]c12	nt	i	nt	nt	i
CCOc1cc(CNc2ccc(O)cc2)cc(Br)c1OCc1ccccc1F	nt	i	nt	nt	4.0
O=C(NCC1CCCO1)C(=O)NCC(c1ccco1)N1CCN(c2ccccc2)CC1 (configuration not stated)	nt	i	nt	nt	i
CCOc1ccc2nc(NC(=O)COC)sc2c1	i	i	i	i	i
CCOc1ccccc1-c1nc(C(N)=O)c2[nH]c(=O)n(-c3cccc(C)c3)c2n1	33	i	i	i	i
COC(=O)c1cn(NC(=O)c2cc(OC)cc(OC)c2)c(=O)c2ccccc12	i	i	i	i	i
O=C1C2CCCN2C(=O)N1CCCCN1CCN(c2ccc(F)cc2)CC1 (configuration not stated)	nt	i	nt	nt	i
